Results reported in paper PMC3181111 (ACS chemical neuroscience, 2011).

Test system: male C57BL/6J mice
Assay: Mouse tail suspension test
Type: in vivo
Conditions: 30 minutes, vs water vehicle
Method in brief: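 Mice suspended by the tail with adhesive tape from a metal bar 30 cm high. Drugs given i.p. 30 min before testing. Reference inhibitors were in sterile water; test compounds were in DMSO at 2% (0.01 mL/g) or 100% (0.002 mL/g). Immobility time was scored by a blinded observer from 6-min video, n = 7–9, with one-way ANOVA and Tukey posthoc.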

CNCCCN1c2ccccc2CCc2ccccc21 [desipramine]
Immobility time in tail suspension test (3 mg/kg i.p.): decreased immobility times

COCCCC/C(=N\OCCN)c1ccc(C(F)(F)F)cc1 [fluvoxamine]
Immobility time in tail suspension test (10 mg/kg i.p.): decreased immobility times
